The results in this text go back to ChEMBL document CHEMBL4266022, “Azaphilone Derivatives from the Fungus Coniella fragariae Inhibit NF-κB Activation and Reduce Tumor Cell Migration” (J Nat Prod, 2018).

The IC50 is the concentration needed to halve the response being measured. Usually inhibition stands for the change of the read-out against control, counted positive when it falls.

Active and inactive are the calls of the source. No cut-off for these calls is given here.

A short description of test [1]: Inhibition of NF-kappaB in human MDA-MB-231 cells assessed as reduction in TNFalpha-induced NF-kappaB activation incubated with compound for 20 mins followed by TNFalpha stimulation measured after 2 hrs by luminescence assay.
Test [2] relates to MDA-MB-231. Put plainly: Cytotoxicity against human MDA-MB-231 cells assessed as decrease in cell viability after 24 hrs by cellTiter-Glo reagent based assay. The conditions noted are these: MDA-MB-231, 24 h. The class given is functional. In a few lines:
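MDA-MB-231 cells (RPMI, 15% FCS, 37 °C, 5% CO2) seeded at 5600 cells/well in 384-well plates, cultured overnight, then treated 24 h. Viability by CellTiter-Glo luminescence. Positive control 5 μM staurosporine; 1% DMSO set as 100% viability.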
For orientation: In ATP-based viability assays light output follows the ATP content of the culture.

In test [3] the test system is MDA-MB-231. Put plainly: Cytotoxicity against human MDA-MB-231 cells assessed as decrease in cell viability at 5 uM after 24 hrs by cellTiter-Glo reagent based assay. The class given is functional. In a few lines: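 MDA-MB-231 cells (RPMI, 15% FCS, 37 °C, 5% CO2) were seeded at 5600 cells/well, cultured overnight, then treated at 5 μM for 24 h. Viability was read by CellTiter-Glo luminescence and normalised to 1% DMSO as 100% viability.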

Test [4] deals with MDA-MB-231. Put plainly: Inhibition of cell migration in human MDA-MB-231 cells at 5 uM after 24 hrs by wound-scratch assay. The class given is functional. The procedure, abridged:
(§1)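 MDA-MB-231 cells seeded at 50 000 cells/well; scratch made after 24 h with automated wound maker. Compounds added, wound imaged every 2 h over 24 h by live-cell imager; migration into wound quantified.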

The subject of test [5] is MDA-MB-231. Put plainly: Inhibition of cell migration in human MDA-MB-231 cells at 10 uM after 24 hrs by wound-scratch assay. The class given is functional. As to conditions: MDA-MB-231, 24 h. In a few lines: as §1
Test [6] concerns MDA-MB-231. In words: Anti-invasive activity in human MDA-MB-231 cells assessed as inhibition of cell invasion into surrounding extracellular matrix at 10 uM after 24 hrs. As to conditions: MDA-MB-231, 24 h. The class given is functional. In a few lines: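 Spheroids formed from 3000 MDA-MB-231 cells/well with 0.25% matrigel in ultralow-attachment plates (centrifuged 10 min, 1000 rpm, 4 °C), 72 h formation. Embedded in matrigel:collagen R (1:1), polymerized 1 h at 37 °C. Invasion into matrix imaged daily over 3 days, quantified by image analysis.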

Consider `CCCCCCCC(=O)[C@H]1C(=O)O[C@@]2(C)C(=O)C(C=O)=C3C=C(C)OC=C3[C@H]12`, for which the concentration for half-maximal inhibition (IC50) was more than 100 µM in test [1] and 19.6 µM in test [2].
Turning to `CN[C@@H]1C[C@H]2O[C@@](C)([C@@H]1OC)n1c3ccccc3c3c4c(c5c6ccccc6n2c5c31)C(=O)NC4` [STAUROSPORINE], the Activity in test [3] is 10.9%.
For the molecule `CCCCC[C@@H](O)CC(=O)C[C@H]1C2=COC(C)=CC2=C(C=O)C(=O)[C@]1(C)O`, in test [4], the inhibition result was “inactive”. Moreover, the IC50 in test [1] is 70.7 µM; in test [2], more than 100 µM.
For `CCCCC[C@@H](CC(=O)C[C@H]1C2=COC(C)=CC2=C(C=O)C(=O)[C@]1(C)O)OC`, the inhibition result in test [4] is “inactive”. Moreover, the IC50 stood at 11.3 µM in test [1] and 21.6 µM in test [2].
For the molecule `CCCCC/C=C/C(=O)C[C@H]1C2=COC(C)=CC2=C(C=O)C(=O)[C@]1(C)O`, testing at 10 µM in test [5] gave an inhibition of 78%. In addition, the IC50 in test [1] turned out to be 37.8 µM; in test [2], 18.6 µM.
Take `CCCCCC(CC(=O)[C@H]1C(=O)O[C@@]2(C)C(=O)C(C=O)=C3C=C(C)OC=C3[C@H]12)OC` (some centres not stated): the IC50 in test [1] was more than 100 µM; in test [2], 21 µM.
For the molecule `CCCCC/C=C/C(=O)[C@H]1C(=O)O[C@@]2(C)C(=O)C(C=O)=C3C=C(C)OC=C3[C@H]12`, the inhibition at 10 µM in test [5] amounted to 98%; in test [6], 52%. In addition, the inhibition at 5 µM in test [4] (MDA-MB-231, 24 h) amounted to 60%. Besides, the IC50 came to 4.4 µM in test [1] and 21.5 µM in test [2].
With `CCCCC[C@H](O)CC(=O)C[C@H]1C2=COC(C)=CC2=C(C=O)C(=O)[C@]1(C)O`, in test [5], testing at 10 µM gave an inhibition of 83%. The IC50 in test [1] came out at 29.4 µM; in test [2] it was 79.3 µM.
